Screens as filed in PubChem BioAssay.
In the library only some 4.1% were active in any assay of this set; here they are far more common.
KCNK9 block: human KCNK9 channel inhibition. actives 1.2% (n = 310,000). Q9NPC2. HEK293 KCNK9, FluxOR thallium flux fluorescence; stronger effect = lower value. B-score at 10 µM;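 active means ratio B-score over 3 SD below the library mean, with starting fluorescence within 5 SD of its mean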;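 further: negative B-score means less thallium flux so channel inhibition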
Target sequence (Q9NPC2 whole entry, looked up): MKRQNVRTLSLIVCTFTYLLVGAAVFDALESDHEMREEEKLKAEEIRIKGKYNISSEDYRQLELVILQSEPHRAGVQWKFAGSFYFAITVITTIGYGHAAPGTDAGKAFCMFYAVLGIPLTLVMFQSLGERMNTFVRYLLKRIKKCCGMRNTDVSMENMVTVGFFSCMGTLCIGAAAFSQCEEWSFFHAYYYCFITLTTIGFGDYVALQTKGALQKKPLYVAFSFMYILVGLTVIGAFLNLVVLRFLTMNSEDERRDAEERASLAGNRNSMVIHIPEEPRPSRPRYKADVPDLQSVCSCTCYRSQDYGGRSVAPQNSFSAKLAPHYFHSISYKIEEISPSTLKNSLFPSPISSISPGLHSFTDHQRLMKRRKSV
KCNQ1 act: human KCNQ1 channel potentiation or activation; P51787; CHO-K1 KCNQ1, thallium flux FluxOR fluorescence; stronger effect = higher value; B-score at 10 µM; actives 0.35% (n = 310,000);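 active means fluorescence ratio B-score, a plate-corrected score, at least three library SD, with initial intensity B-score within 5 SD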
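Test system: CHO-K1 cells stably expressing KCNQ1 / Medium: assay buffer / Also added: depolarizing K+/Tl+ stimulus, K2SO4 and Tl2SO4 each 12.5 mM in 5x stock / Incubation: 90 min dye loading and 20 min compound exposure, both at room temperature / Signal: thallium influx via FluxOR fluorescence, kinetic imaging / Evaluation: B score of baseline-normalized fluorescence ratio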
KCC2 mod: modulators of human KCC2 chloride dependent transport | Q9H2X9 | B-score of Tl+ flux slope (higher = more flux/activation; lower = inhibition) at 10 µM | KCC2 cells, thallium flux FluoZin-2 fluorescence | actives 2.2% (n = 190,000);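 active means thallium flux slope and its plate-corrected score both differing from the plate sample mean at a set confidence after two filtering rounds, in either direction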;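 further: slope of fluorescence scaled to starting intensity during 10 to 20 s after thallium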
hERG protect: hERG (human) protection from proarrhythmic block | CHO-hERG, FluxOR thallium flux, dofetilide IC70 present | activation (rescue from dofetilide block), less the hit threshold, % at 10 µM | actives 0.51% (n = 310,000) | AID 1511;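 active means activation above the mean of controls blocked by dofetilide plus 5 SD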;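 further: thallium influx through hERG after potassium depolarization seen as dye fluorescence rise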
KCNK3 inh: human KCNK3 channel inhibition, primary screen; B-score at 10 µM; actives 0.84% (n = 340,000); O14649; CHO-KCNK3 thallium flux, FluxOR fluorescence; stronger effect = lower value;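 active means B-score under library mean minus 4 SD, starting fluorescence ratio at most library mean plus 5 SD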;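 further: more negative B-score means stronger inhibition of thallium flux through KCNK3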
Target sequence (O14649 whole entry, looked up): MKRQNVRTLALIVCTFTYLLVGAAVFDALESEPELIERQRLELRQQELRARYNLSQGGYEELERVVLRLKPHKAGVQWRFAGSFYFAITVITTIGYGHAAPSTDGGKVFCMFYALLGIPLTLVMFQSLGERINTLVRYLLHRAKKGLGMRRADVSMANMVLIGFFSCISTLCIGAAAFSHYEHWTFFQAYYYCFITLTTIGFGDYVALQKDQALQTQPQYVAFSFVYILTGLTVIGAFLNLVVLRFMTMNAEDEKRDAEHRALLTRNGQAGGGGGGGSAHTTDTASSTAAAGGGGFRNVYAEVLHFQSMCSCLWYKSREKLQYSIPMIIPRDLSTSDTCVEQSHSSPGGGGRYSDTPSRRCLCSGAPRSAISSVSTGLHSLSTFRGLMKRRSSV
KCNQ1 block: human KCNQ1 channel inhibition. CHO-K1 KCNQ1, FluxOR thallium flux fluorescence; stronger effect = higher value. actives 1.3% (n = 310,000). AID 2642. B-score at 10 µM;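 active means compounds whose thallium flux B-score, printed positive for inhibition, exceeds three library SD while starting fluorescence stays within three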;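 further: channel opened by potassium depolarization with thallium stimulus after 20 min compound exposure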
KCC2 sec1: KCC2 (human) modulation, secondary assay. shares compounds with KCC2 mod. HEK293-KCC2, thallium flux, FluoZin2 fluorescence; stronger effect = higher value. normalised thallium flux (F/F0 slope) at 10 µM. actives 15% (n = 3,700). AID 1713;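 active means thallium flux slope above the same plate's solvent-only control mean plus 3 SD; inconclusive means the two replicate wells disagree; inactive means no significant difference from solvent-only control wells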
KCC2 bumet counter: thallium flux persisting under bumetanide in KCC2 cells, counter-screen secondary assay. shares compounds with KCC2 mod. HEK293-KCC2 + bumetanide/ouabain, thallium flux FluoZin2; stronger effect = higher value. normalized thallium flux at 10 µM. actives 49% (n = 3,700);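 active means thallium entry rate above the same plate's blocked-transporter control wells by more than 3 SD; inconclusive means the two repeat wells disagree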;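 further: raw slope of fluorescence over initial fluorescence between 10 and 20 s after thallium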
KCC2 secondary2: confirmation of human KCC2 transport modulators; AID 1715; shares compounds with KCC2 mod; HEK293-KCC2, thallium flux FluoZin2 fluorescence; actives lie on both sides; F/F0 rise rate, 10–20 s post-thallium; normalized thallium flux at 10 µM; actives 23% (n = 3,700);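 active means thallium flux slope more than 3 SD above or below the plate's solvent-only control mean, mostly below; inconclusive means the two repeat wells disagreed; inactive means no significant shift from solvent-only controls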
HEK293 Tl flux: counter-screen for KCC2 modulators: effect in parental HEK293 cells; shares compounds with KCC2 mod; thallium flux FluoZin2, ouabain; baseline-ratio fluorescence slope, 10–20 s after thallium; thallium flux rate (normalised fluorescence) at 10 µM; actives 46% (n = 3,700); AID 1716;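 active means thallium flux rate significantly above the same plate's solvent-only control wells, beyond their mean plus 3 SD; inconclusive means the two replicate wells gave conflicting results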
KCC2 retest ouab: KCC2 (human) modulation, ouabain retest | HEK293-KCC2, thallium flux FluoZin2 fluorescence; bidirectional: low = inhibitor, high = activator | shares compounds with KCC2 mod | raw Tl+ flux slope (below DMSO = inhibition, above = activation) at 10 µM | AID 1717 | actives 48% (n = 3,700);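 active means thallium flux slope beyond 3 SD from same-plate DMSO control mean in most replicates, usually higher, sometimes lower; inconclusive means repeat tests gave conflicting results; inactive means no significant difference from controls in most replicates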;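 further: slope of initial-normalized fluorescence between seconds 10 and 20 after thallium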
HEK293 Tl flux2: acts in parental HEK cells, second KCC2 counter-screen; AID 1718; HEK293 parental, thallium flux FluoZin-2 fluorescence slope; thallium flux slope at 10 µM; actives 33% (n = 3,700); shares compounds with KCC2 mod;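 active means thallium flux slope above the same plate's solvent-control mean plus 3 SD in both duplicate wells; inconclusive means duplicate wells that disagreed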;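 further: run without ouabain in cells lacking the KCC2 cotransporter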
Hits are given with their value; n = inactive; u = inconclusive; x = no result shown.

SMILES	KCNK9 block	KCNQ1 act	KCC2 mod	hERG protect	KCNK3 inh	KCNQ1 block	KCC2 sec1	KCC2 bumet counter	KCC2 secondary2	HEK293 Tl flux	KCC2 retest ouab	HEK293 Tl flux2
CC(C)Cc1nnc(NC(=O)CCC(=O)NCc2ccccc2Cl)s1	n	n	x	n	n	n	x	x	x	x	x	x
O=c1c2ccc(Cl)cc2[nH]c(=S)n1CCCN1CCOCC1	n	n	6.5	n	n	n	u	0.036	n	0.015	0.034	0.011
CCOc1ccc(NC(=S)NC(=O)c2c(Br)cnn2C)c([N+](=O)[O-])c1	n	n	n	n	n	n	x	x	x	x	x	x
Cc1sc2ncnc(SCC(=O)c3ccc(O)cc3O)c2c1C	n	8	102	n	n	n	0.01	0.087	0.076	0.076	0.078	0.055
N#C/C(=C/c1ccc(N2CCCCC2)o1)C(=O)Nc1ccc(Cl)cc1	n	n	x	n	n	n	x	x	x	x	x	x
CCOc1ccc(S(=O)(=O)NCCC(=O)OCN2C(=O)c3ccccc3C2=O)cc1	n	n	x	n	n	n	x	x	x	x	x	x
Cc1cc(=O)[nH]c(SCC(=O)Nc2nnc(SCc3ccccc3)s2)n1	n	n	-4.8	n	n	n	n	n	0.025	0.0048	0.015	0.0083
CCn1c(=O)c2c(n3cnnc13)-c1ccccc1CC21CCCCC1	n	n	n	n	n	n	x	x	x	x	x	x
Cc1ccc(N/N=C/c2c(C)c(C#N)c(=O)n(C)c2O)cc1C	n	n	-3.9	n	n	n	n	n	n	u	n	n
CN(C(=O)CSc1nc2ccccc2n1CCc1ccccc1)C1CCS(=O)(=O)C1 (stereo not given)	n	n	9.5	n	n	n	n	0.015	n	0.011	u	0.014
O=C(NCc1ccco1)c1nc2ccccc2s1	n	n	n	n	n	n	x	x	x	x	x	x
Brc1ccc(CSc2nnc(-c3cnccn3)n2Cc2ccco2)cc1	n	n	-4.31	n	n	n	n	n	n	0.00503	0.0131	n
O=C(Cn1c(-c2ccccc2)noc1=O)N1CCC(Cc2ccccc2)CC1	n	n	-5.16	n	n	n	n	n	0.028	n	0.0152	n
COc1ccc(CCNc2oc(COc3ccccc3F)nc2C#N)cc1	n	n	x	n	n	n	n	0.0034	n	0.0053	0.017	n
COc1cccc(C2=NN(C(=O)c3ccccc3)C(O)(C(F)(F)F)C2)c1 (stereo not given)	n	n	3.2	n	n	n	n	0.018	n	0.012	u	u
O=c1c2ccccc2[nH]c(=S)n1CCc1ccccc1	n	17	29	20	n	n	0.027	0.072	n	0.11	0.061	0.055
Cc1ccc(S(=O)(=O)Cn2nnnc2C(C(C)C)N2CCN(Cc3ccco3)CC2)cc1 (stereo not given)	n	n	-2.5	n	n	n	n	n	n	n	n	n
CC(C)n1nnnc1-c1cc(Cl)cc(Cl)c1	n	n	3.39	n	n	n	n	n	n	n	n	n
O=C(CSc1nnc(-c2c[nH]c3ccccc23)o1)N1CCCCC1	n	n	-3.13	n	n	n	n	u	0.0292	n	0.0205	n
Cc1ccc(O)c(NC(=O)c2cc(C)no2)c1	n	n	x	n	n	n	x	x	x	x	x	x
O=C(NC(=S)Nc1cccc2ncccc12)c1ccco1	n	n	13	n	n	n	u	0.032	u	0.021	0.028	0.023
C(=N\Nc1nc(-c2ccccc2)cs1)/c1cccnc1	n	n	-3.6	n	n	n	n	n	0.025	n	0.016	n
CCOc1ccc(N2C(=O)c3cccnc3C2Nc2ccc(OC)cc2)cc1 (stereo not given)	n	n	x	n	n	n	x	x	x	x	x	x
O=C(/C=C/c1ccccc1)Nc1nnc(-c2ccco2)o1	n	n	2.79	n	n	n	n	0.00833	n	u	n	n
CC(C)COC(=S)Nc1ccccc1	n	n	9.3	n	n	n	n	0.01	n	0.01	u	u
SMILES	KCNK9 block	KCNQ1 act	KCC2 mod	hERG protect	KCNK3 inh	KCNQ1 block	KCC2 sec1	KCC2 bumet counter	KCC2 secondary2	HEK293 Tl flux	KCC2 retest ouab	HEK293 Tl flux2
O=c1ccc2cc3c4c(c2o1)CCCN4CCC3	n	n	n	n	n	n	x	x	x	x	x	x
COCCN(C(=O)COC(=O)C(C)(C)Oc1ccc(Cl)cc1)c1c(N)n(Cc2ccccc2)c(=O)[nH]c1=O	x	x	x	x	n	x	x	x	x	x	x	x
COCCNC(=S)N/N=C(\C)c1cccc(C(F)(F)F)c1	n	n	5.8	n	n	n	n	0.02	n	0.012	n	0.015
CC(C)(C)C(=O)NC(=S)N1CCc2ccccc21	n	n	22	n	n	n	0.024	0.1	0.052	u	0.066	0.037
CCCCCCCCCC(=O)NNC(=O)c1c(O)c2ccccc2n(CC)c1=O	n	n	5.2	n	n	n	n	0.016	n	0.016	0.024	0.015
COc1ccc(OCC(=O)NNC(=O)C2CCCO2)cc1 (stereo not given)	n	n	n	n	n	n	x	x	x	x	x	x
Cc1cccc(NC2(C(=O)O)CCCC2)c1	x	x	x	x	n	x	x	x	x	x	x	x
COc1ccc(-c2cc(C(F)(F)F)c3c(=O)n(-c4ccccc4)[nH]c3n2)cc1	n	n	-5.21	n	n	n	n	n	n	n	0.0179	n
O=C(c1ccc2c3n(nc2c1)-c1ccc(Cl)cc1CO3)N1CCCCC1	n	n	-2.2	n	n	n	n	n	u	n	u	n
CN(Cc1ccc(C(C)(C)C)cc1)C(=O)Cc1ccc(S(=O)(=O)N2CCOCC2)s1	x	x	x	x	n	x	x	x	x	x	x	x
